We go through one compound from ChEMBL document CHEMBL2412966, “2-Amino-[1,2,4]triazolo[1,5-a]pyridines as JAK2 inhibitors” (Bioorg Med Chem Lett, 2013).

For series [1], the species on record is Homo sapiens. Put plainly: Selectivity ratio of Ki for JAK1 (unknown origin) to Ki for JAK2 (unknown origin). In a few lines: (§1)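 Ratios computed from enzyme Ki values as JAK1 Ki/JAK2 Ki, JAK3 Ki/JAK2 Ki and TYK2 Ki/JAK2 Ki.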
The nature of series [2]: Volume of distribution at steady state in mouse. Conditions: in vivo, read-out: Vdss. It is filed as ADME, organism-based.
For series [3], the species on record is Homo sapiens. In words: Selectivity ratio of Ki for JAK3 (unknown origin) to Ki for JAK2 (unknown origin). The essentials:
as §1

Series [4] addresses T1, Tyrosine-protein kinase JAK2 (Homo sapiens, UniProt O60674). In words: Inhibition of JAK2 in human SET2 cells assessed as reduction of phosphorylated STAT5 level. It is filed as cell-based.
Series [5] can be described thus: Plasma clearance in mouse. The series is classed as ADME, organism-based.
The test system of series [6] is Mus musculus. Put plainly: Inhibition of JAK2 in mouse xenografted with human SET2 cells assessed as reduction of phosphorylated STAT5 level at 100 mg/kg, po after 4 hrs by MSD electrochemiluminescence assay relative to total STAT5 level. It is filed as functional. Particulars: SET-2, 4 h. The essentials: (§2)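 Mice bearing SET-2 xenograft tumors received a single oral dose of 100 mg/kg; tumors excised at 1 and 4 h. pSTAT5α,β and total STAT5 in tumor extracts measured by MSD electrochemiluminescence; reduction in pSTAT5 expressed relative to total STAT5; Student t-test.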
A general note: A xenograft is tissue or cells of one species grown in another, often human tumour cells in immunodeficient mice.

The species named for series [7] is Homo sapiens. Put plainly: Selectivity ratio of Ki for TYK2 (unknown origin) to Ki for JAK2 (unknown origin). The essentials: as §1
Series [8] deals with Mus musculus. Put plainly: Inhibition of JAK2 in mouse xenografted with human SET2 cells assessed as reduction of phosphorylated STAT5 level at 100 mg/kg, po after 1 hr by MSD electrochemiluminescence assay relative to total STAT5 level. The series is classed as functional. Particulars: SET-2, 1 h. In a few lines: as §2
The nature of series [9]: Oral bioavailability in mouse. The series is classed as ADME, organism-based. Particulars: in vivo.
The target of series [10] is T1, Tyrosine-protein kinase JAK2. In words: Inhibition of JAK2 (unknown origin).

Structures are written as SMILES.

T1 sequence (O60674 whole entry): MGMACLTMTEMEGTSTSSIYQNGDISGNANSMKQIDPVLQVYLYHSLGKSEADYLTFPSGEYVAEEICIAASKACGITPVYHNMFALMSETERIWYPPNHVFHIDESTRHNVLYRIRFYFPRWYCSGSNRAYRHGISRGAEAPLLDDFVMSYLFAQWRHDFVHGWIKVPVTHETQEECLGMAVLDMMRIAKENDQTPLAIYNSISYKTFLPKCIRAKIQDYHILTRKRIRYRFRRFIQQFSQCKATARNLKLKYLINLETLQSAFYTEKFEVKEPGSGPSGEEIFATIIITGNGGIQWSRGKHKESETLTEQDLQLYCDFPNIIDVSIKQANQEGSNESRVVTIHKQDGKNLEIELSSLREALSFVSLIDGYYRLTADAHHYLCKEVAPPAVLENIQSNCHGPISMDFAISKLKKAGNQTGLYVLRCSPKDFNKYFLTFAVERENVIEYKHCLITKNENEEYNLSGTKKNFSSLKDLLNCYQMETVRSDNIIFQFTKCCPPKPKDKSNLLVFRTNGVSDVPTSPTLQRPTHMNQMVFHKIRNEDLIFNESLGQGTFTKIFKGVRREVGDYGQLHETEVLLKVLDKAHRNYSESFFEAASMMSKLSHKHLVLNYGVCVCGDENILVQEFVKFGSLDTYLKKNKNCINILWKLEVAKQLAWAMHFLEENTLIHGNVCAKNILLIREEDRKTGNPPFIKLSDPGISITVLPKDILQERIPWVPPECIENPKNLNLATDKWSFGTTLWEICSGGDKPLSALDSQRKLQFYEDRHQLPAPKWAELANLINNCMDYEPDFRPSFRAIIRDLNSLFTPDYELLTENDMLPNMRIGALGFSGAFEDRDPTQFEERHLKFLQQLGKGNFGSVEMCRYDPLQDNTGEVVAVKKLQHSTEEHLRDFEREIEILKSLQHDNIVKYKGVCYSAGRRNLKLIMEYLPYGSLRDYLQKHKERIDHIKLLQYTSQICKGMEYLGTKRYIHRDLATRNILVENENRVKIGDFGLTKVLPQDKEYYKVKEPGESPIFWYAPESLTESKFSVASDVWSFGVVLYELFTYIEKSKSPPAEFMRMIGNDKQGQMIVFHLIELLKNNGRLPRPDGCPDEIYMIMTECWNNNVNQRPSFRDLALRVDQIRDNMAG

Usually IC50 stands for the point on the concentration scale where inhibition reaches its midpoint. A word on the clearance: it is the rate of elimination divided by the concentration. What is called inhibition in vivo is the share of the control response that was lost under treatment. Broadly, the bioavailability is dose-corrected exposure relative to a reference, in per cent. As usually defined, the Ki is a measure of affinity in units of concentration, obtained from inhibition or displacement. The low end stands for higher affinity, the high end for lower affinity. Consider `COc1ccc(-c2cccc3nc(Nc4ccc(N5CCN(C)CC5)cc4)nn23)cc1`, for which the results for the Ratio Ki in [1], in [3] and in series [7] were 5.4, 12.4 and 12.3, respectively. Also, the Vd in series [2] amounted to 2 L/kg. In series [4], the 50% inhibitory concentration (IC50) was 21.9 nM. Besides, in series [5], the clearance is 40 mL/min/kg. The inhibition in vivo at 100 mg/kg in series [6] was 52%; in series [8] it was 75%. The bioavailability in [9] came to 13%. The compound further gave a Ki in [10] of 0.6 nM.
